HGIII-sPLA2 inh = Inhibits HGIII-sPLA2 liposome hydrolysis, primary screen; 370,000 compounds, 0.56% hits; Q9NZ20; inhibition, % at 12.2 µM; QFRET BODIPY PC-A2 liposome hydrolysis, fluorescence;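 active means inhibition above mean plus 3 SD of compounds lying within the high and low control bounds, cut at about 19% in these data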;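 further: 0% = median of test compound wells and 100% = no enzyme DMSO wells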
Target sequence (Q9NZ20 whole entry, looked up): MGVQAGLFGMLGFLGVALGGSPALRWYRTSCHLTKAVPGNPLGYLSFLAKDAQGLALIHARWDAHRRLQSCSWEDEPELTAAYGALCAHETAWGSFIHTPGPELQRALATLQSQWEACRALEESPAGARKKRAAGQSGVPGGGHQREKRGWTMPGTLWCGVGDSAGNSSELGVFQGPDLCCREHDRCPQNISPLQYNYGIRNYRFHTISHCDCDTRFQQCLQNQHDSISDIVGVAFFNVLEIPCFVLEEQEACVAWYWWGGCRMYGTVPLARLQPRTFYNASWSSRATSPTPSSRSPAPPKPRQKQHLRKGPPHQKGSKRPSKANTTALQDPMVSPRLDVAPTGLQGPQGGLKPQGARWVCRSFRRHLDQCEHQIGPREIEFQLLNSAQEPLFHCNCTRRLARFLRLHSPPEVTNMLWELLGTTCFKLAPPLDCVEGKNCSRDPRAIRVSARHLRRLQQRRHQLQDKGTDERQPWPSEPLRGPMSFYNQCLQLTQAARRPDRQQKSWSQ
procasp3 activ = activators of human procaspase-3; AID 463141; 330,000 compounds, 0.11% hits; P42574; activation, % at 8.5 µM; recombinant procaspase-3 D3A, Ac-DEVD-pNA absorbance 405 nm;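 active means activation above the mean of all tested compounds plus 3 SD, cut at about 21% in these data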;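 further: 0% = DMSO alone and 100% = DMSO wells spiked with extra 5 µM PC-3 D3A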
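Test system: Procaspase-3 D3A mutant, all three cleavage aspartates alanine | Dosing: Single dose, 8.5 µM nominal compound, 0.8% DMSO | Schedule: 1 h preincubation, 2 h reaction | Technique: 405 nm absorbance of p-nitroaniline, reads at 0 and 120 min | Repeats: One well per compound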
procasp7 counter = activates human procaspase-7, counter-screen for procaspase-3 activators; recombinant procaspase-7, Ac-DEVD-pNA absorbance 405 nm; D23A/D198A/D206A triple mutant, cannot self-cleave; scale: DMSO 0, 5 µM enzyme 100; 330,000 compounds, 0.093% hits; AID 463210; activation, % at 8.5 µM;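 active means percent activation above the screen-wide mean plus 3 SD, cut at about 25% in these data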
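System: Procaspase-7 triple mutant (PC-7 D3A); measure: % activation from two-timepoint absorbance difference, scaled to controls; times: 1 h compound preincubation, 2 h substrate cleavage, 25 °C; also added: Ac-DEVD-pNA substrate, 400 µM as added; measured by: Epi-absorbance of released pNA at 405 nm, two timepoints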
PLC-beta3 inh = inhibitors of human phospholipase C beta3; Q01970; Purified PLC-beta3, fluorogenic substrate, fluorescence; inhibition, % at 12.2 µM; 370,000 compounds, 0.18% hits;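 further: 0% = median of compound wells on plate and 100% = full blocker control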
PLC-gamma1 inh = blocks human PLC-gamma1 enzyme activity | inhibition, % at 12.2 µM | purified PLC-gamma1, fluorogenic substrate, fluorescence | AID 720700 | P19174 | 370,000 compounds, 0.84% hits; in the data active means inhibition above about 9.5%
Arrestin-AP2 inh = human beta-arrestin and AP2 interaction inhibition. FITC-arrestin peptide / GST-AP2 beads, flow cytometry; AP2 beta2 appendage carries R879A mutation. inhibition, % at 10 µM. 340,000 compounds, 0.31% hits. AID 504490;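 active means inhibition above a set limit, near 3 SD of compounds lacking own fluorescence, cut at about 54% in these data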;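 further: plate controls were DMSO wells for no effect and 5 µM unlabelled arrestin peptide for full effect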
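Test system: GST-tagged AP2 beta2-adaptin appendage (R879A) on 4 µm glutathione beads; also added: fluorescein-tagged arrestin peptide at 50 nM final; timing: 12 min plus 1 h, RT; signal: flow cytometry, FL1 (488/535 nm); read-out: percent drop in bead-associated FITC signal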
PLCgamma1 ctr = counter-screen for PLC-beta3 inhibitors: inhibitors of human PLC-gamma1 | shares compounds with PLC-gamma1 inh | purified PLC-gamma1, fluorogenic substrate, fluorescence | inhibition, % at 12.3 µM | 3,300 compounds, 3.1% hits | AID 743258; in the data active means inhibition above about 9.5%
PLCbeta3 conf = confirmation of human PLC-beta3 inhibitors; inhibition, % at 12.3 µM; purified PLC-beta3, fluorogenic substrate fluorescence; shares compounds with PLC-gamma1 inh; AID 743261; 3,300 compounds, 1% hits
Numbers without * were called inactive; . = no result shown. Shown are actives, neighbours in structure and some others; about 1.9% of the full set was active somewhere. Unless noted, no stated cut-off is given here; in the data, active means inhibition above about 11%; inactive means the rest.

SMILES	HGIII-sPLA2 inh	procasp3 activ	procasp7 counter	PLC-beta3 inh	PLC-gamma1 inh	Arrestin-AP2 inh	PLCgamma1 ctr	PLCbeta3 conf
COC1=CC(=O)OC(c2cccc(Cl)c2)C1 (stereo not given)	-3.0	.	.	3.7	1.6	.	.	.
CCOC(=O)COc1ccc(S(=O)(=O)N2CCN(c3ccccc3)CC2)cc1	.	0.4	3.4	.	.	4.7	.	.
O=C(Nc1ccc(N2CCN(C(=O)c3cccs3)CC2)c(Cl)c1)c1ccco1	-1.1	-0.1	2.6	2.7	14.3*	21.4	-4.2	-6.7
C[C@]1(O)CC(=O)C=C[C@H]1Nc1ccccc1	-1.5	.	.	0.8	17.1*	-1.4	-4.4	-1.3
Cn1cc(CNCc2cnc3ccccn23)c(-c2ccc(Oc3ccccc3)cc2)n1	-8.0	4.2	5.2	8.4	14.8*	9.9	2.1	4.8
COc1cc(Cl)ccc1NC(=S)N(CCN1CCOCC1)C1CCN(C(C)=O)CC1	6.4	-8.9	-7.9	10.5	11.2*	13.0	-7.2	-9.3
CCCCNC(=S)NNC(=O)CCn1cc(C)cn1	11.5	-7.1	-2.3	-1.4	1.6	-5.1	.	.
Cn1c(=O)c2c(nc(CN3CCN(CCO)CC3)n2Cc2ccccc2Cl)n(C)c1=O	4.7	1.8	12.7	5.8	12.1*	24.0	-1.5	-0.8
CC(NC(=O)CN1CCOCC1)c1ccccc1 (stereo not given)	17.9	6.0	-1.0	-7.7	2.7	7.9	.	.
O=C(NNC(=O)c1cccc2ccccc12)c1ccc(Cl)cc1Cl	-18.2	.	.	3.6	1.1	-15.8	.	.
NCCCCC(N)c1cn([C@@H](CCC(=O)O)C(=O)N2CCNCC2)nn1 (stereo not given in full)	9.8	9.0	0.1	13.0*	-0.4	-4.0	-2.9	0.2
CC1(C)CC(=O)C(Sc2ccccc2)=C(O)C1	-4.3	-5.6	1.1	-5.3	-1.2	26.5	.	.
O=C(/C=C/c1cccc([N+](=O)[O-])c1)NCc1cccnc1	2.8	-8.5	10.5	11.2*	2.6	6.5	-5.9	-0.3
C=CCN1[C@@H](C)COc2cccc(F)c2S1(=O)=O	1.1	.	.	4.6	-0.8	.	.	.
O/N=C(/c1ccccc1)c1cc2cc(Br)cc(Br)c2o1	2.0	-5.1	0.1	1.5	11.8*	-3.9	-4.1	-7.8
O=C(Nc1ccn(CCCNCCc2ccccn2)c(=O)n1)OCc1ccccc1	14.5	.	.	-3.2	2.7	.	.	.
COC(=O)[C@]12CCCCC=C1N(Cc1ccc(OC)cc1)C(=O)[C@@H]2CC(=O)N1CCN(C(=O)C2CC2)CC1	11.9	.	.	8.8	11.6*	.	-3.6	-0.7
CC(C)(C)N(CC(=O)NC1CCCCC1)C(=O)CS(=O)CC(=O)Nc1ccc(F)cc1 (stereo not given)	0.1	12.8	5.7	-2.6	-1.7	-4.7	.	.
Cc1ccc(C)c(NC(=O)c2cc(-c3ccc(Cl)cc3)nc3ccccc23)c1	2.5	.	.	4.3	-1.0	.	.	.
C=CCN1C(=O)[C@H](CC(=O)NCc2ccc(C)o2)[C@@]2(C(=O)OCC)CCCC=C12	-7.2	.	.	1.8	0.1	.	.	.
O=C(NC(=S)Nc1ccc([N+](=O)[O-])cc1)c1ccco1	9.2	.	.	5.3	13.0*	.	-2.7	0.2
CC(C)(C)c1ccc(/C=N/NC(=O)C[n+]2ccccc2)cc1	-25.1	-7.1	1.9	2.0	9.9*	28.8	-8.1	-2.4
O=C(/C=N/O)Nc1ccc(F)cc1	-12.8	-0.2	3.1	5.7	9.5*	-1.1	-5.9	-1.6
O=C(Nc1ccccc1C(=O)Nc1ccncc1)c1cccc([N+](=O)[O-])c1	-7.3	1.4	5.0	-10.3	0.9	7.5	.	.
CC(C)C[C@H]1COc2cc(Br)ccc2S(=O)(=O)N1Cc1cn(CCC2OCCO2)nn1	-2.3	.	.	2.1	7.2	.	.	.
SMILES	HGIII-sPLA2 inh	procasp3 activ	procasp7 counter	PLC-beta3 inh	PLC-gamma1 inh	Arrestin-AP2 inh	PLCgamma1 ctr	PLCbeta3 conf
COc1ccc(C(=O)OCC(=O)NC2CC2)cc1S(=O)(=O)N1CCOCC1	0.1	9.6	3.7	6.2	9.6*	-17.0	-4.9	-0.3
O=C(O)c1cccc(-c2ccc(/C=c3/sc4nc5ccccc5n4c3=O)o2)c1	-1.8	-10.4	1.4	-12.7	18.1*	-9.9	-182.1	-176.5
C=CCOc1ccc(/C(O)=C2/C(=O)C(=O)N(CCCN3CCOCC3)C2c2ccccc2)cc1 (stereo not given)	6.9	6.6	-4.9	1.5	10.6*	2.8	-3.7	-2.1
O=C(/C=C/Nc1ccc(F)cc1F)c1ccco1	-0.2	6.0	-5.2	-9.1	-9.9	24.1	.	.
O=C(O)C(SC(C(=O)O)c1ccccc1)c1ccccc1 (stereo not given)	11.9	.	.	-5.5	4.9	48.7	.	.
CC(=O)CC(=O)O[C@@H]1C=C[C@H](NC(=O)OC(C)(C)C)C1	-7.3	.	.	2.3	0.6	.	.	.
CN(C)c1cccc(-c2nccc(N3CCC(C(N)=O)CC3)n2)c1	9.0	.	.	-136.5	-91.3	.	.	.
COc1ccc(CCNC(=O)CCNS(=O)(=O)c2cccc3nsnc23)cc1OC	5.4	-7.7	-9.3	2.4	10.8*	33.1	-4.0	-4.5
CCN1CCN(C(=S)NC(=O)c2cc(OC)c(OC)c(OC)c2)CC1	1.6	-4.8	-12.4	-7.0	3.3	-18.3	.	.
CCOc1ncccc1C(=O)NCCN1C(=O)S/C(=C/c2cccs2)C1=O	1.2	-1.8	3.3	9.1	12.8*	0.9	-2.1	1.6
COc1ccccc1N(CC(=O)NCCSc1ccccn1)S(=O)(=O)c1ccccc1	1.8	12.6	-1.7	-4.3	-0.9	1.0	.	.
Oc1ccccc1/C=N/Nc1ccccc1	-4.6	-2.1	-2.7	0.2	-3.0	10.3	.	.
Cc1ccc(-c2csc(N3CCN(c4cc5c(cc4Cl)nc(C)n5CCN4CCCCC4)CC3)n2)cc1	1.8	-11.2	-10.9	-14.4	-15.2	-0.1	.	.
CCCC1CCC2(CC1)CCC2OC(=S)Nc1ccc(Cl)cc1 (stereo not given)	0.2	.	.	3.5	0.0	.	.	.
Cc1ccc(C2CCC3(CCC(=O)N3CCOC(=O)Nc3cccc(C#N)c3)CC2)cc1 (stereo not given)	0.7	.	.	5.6	0.8	.	.	.
O=C(CN[C@@H](Cc1c[nH]c2ccccc12)C(=O)NCCc1c[nH]c2ccccc12)NC1CCCCC1	-52.3	.	.	2.0	0.8	.	.	.

Bioassay records as filed in PubChem BioAssay.
